# Active and inactive are the calls of the source. The calls are words filed in the database; no cut-off is given here.
# System: K562
# Assay: Growth inhibition of human K562 cells incubated for 48 hrs by sulforhodamine B assay
# Type: functional
# Settings: not given
row,Structure (SMILES),INH
1,COc1ccc2nccc(CC[C@H]3OC[C@H](NC(=O)c4ccc(C)cc4)CO3)c2c1,18 µM
2,COc1ccc2nccc(CC[C@H]3OC[C@H](NC(=O)c4ccc(C(C)(C)C)cc4)CO3)c2c1,8.4 µM
3,COc1ccc2nccc(CC[C@H]3OC[C@H](NC(=O)c4ccc(Cl)cc4)CO3)c2c1,10 µM
4,COc1ccc2nccc(CC[C@H]3OC[C@H](NC(=O)c4ccc5c(n4)NC(=O)CO5)CO3)c2c1,>200 µM
5,COc1ccc2nccc(CC[C@H]3OC[C@H](NC(=O)c4ccc(OC(F)(F)F)cc4)CO3)c2c1,11 µM
6,COc1ccc2nccc(CC[C@H]3OC[C@H](NC(=O)c4cccc(Cl)c4)CO3)c2c1,<200 µM
7,COc1ccc2nccc(CC[C@H]3OC[C@H](NC(=O)c4ccc5c(c4)NC(=O)CO5)CO3)c2c1,>200 µM
8,COc1ccc2nccc(CC[C@H]3OC[C@H](NC(=O)c4ccc5c(n4)NC(=O)CS5)CO3)c2c1,>200 µM

# System: Staphylococcus aureus
# Assay: Antibacterial activity against Staphylococcus aureus USA300 by CLSI based agar dilution method
# Type: functional
# Settings: not given
row,Structure (SMILES),MIC
1,COc1ccc2nccc(CC[C@H]3OC[C@H](NC(=O)c4ccc(C)cc4)CO3)c2c1,1 µg/mL
2,COc1ccc2nccc(CC[C@H]3OC[C@H](NC(=O)c4ccc(C(C)(C)C)cc4)CO3)c2c1,1 µg/mL
3,COc1ccc2nccc(CC[C@H]3OC[C@H](NC(=O)c4ccc(Cl)cc4)CO3)c2c1,1 µg/mL
4,COc1ccc2nccc(CC[C@H]3OC[C@H](NC(=O)c4ccc5c(n4)NC(=O)CO5)CO3)c2c1,0.125 µg/mL
5,COc1ccc2nccc(CC[C@H]3OC[C@H](NC(=O)c4ccc(OC(F)(F)F)cc4)CO3)c2c1,1 µg/mL
6,COc1ccc2nccc(CC[C@H]3OC[C@H](NC(=O)c4cccc(Cl)c4)CO3)c2c1,1 µg/mL
7,COc1ccc2nccc(CC[C@H]3OC[C@H](NC(=O)c4ccc5c(c4)NC(=O)CO5)CO3)c2c1,0.25 µg/mL
8,COc1ccc2nccc(CC[C@H]3OC[C@H](NC(=O)c4ccc5c(n4)NC(=O)CS5)CO3)c2c1,0.03 µg/mL

# Target: T1, DNA gyrase (Staphylococcus aureus) (UniProt P0A0K8+P20831)
# Assay: Inhibition of Staphylococcus aureus DNA gyrase assessed as single-strand break at 20 uM using relaxed pBR322 as substrate by ethidium bromide-based gel electrophoresis
# Type: protein-complex assay
# Settings: not given
# Outline: (§1)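 S. aureus gyrase-mediated DNA cleavage: compound was incubated with enzyme and DNA, and products were resolved on an ethidium-stained gel into negatively supercoiled, nicked (single-strand break) and linear (double-strand break) forms. Lane fluorescence was corrected for differential band emission. Percent of each form was calculated, and enzyme-only cleavage was subtracted. Concentrations spanned 0.1 nM–200 μM, with a 20 μM single-point screen. Results are mean ± SD or range.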
row,Structure (SMILES),inhibition
1,COc1ccc2nccc(CC[C@H]3OC[C@H](NC(=O)c4ccc(C)cc4)CO3)c2c1,Active
2,COc1ccc2nccc(CC[C@H]3OC[C@H](NC(=O)c4ccc(C(C)(C)C)cc4)CO3)c2c1,Active
3,COc1ccc2nccc(CC[C@H]3OC[C@H](NC(=O)c4ccc(Cl)cc4)CO3)c2c1,Active
4,COc1ccc2nccc(CC[C@H]3OC[C@H](NC(=O)c4ccc(OC(F)(F)F)cc4)CO3)c2c1,Active
5,COc1ccc2nccc(CC[C@H]3OC[C@H](NC(=O)c4cccc(Cl)c4)CO3)c2c1,Active

# Target: DNA topoisomerase 2-alpha (Homo sapiens, UniProt P11388)
# Assay: Inhibition of human topoisomerase 2alpha
# Settings: not given
# Outline: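 Human topoisomerase IIα decatenation activity was tested at a single concentration of 100 μM and reported as percent inhibition.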
row,Structure (SMILES),inhibition (INH)
1,COc1ccc2nccc(CC[C@H]3OC[C@H](NC(=O)c4ccc(C)cc4)CO3)c2c1,Not Active
2,COc1ccc2nccc(CC[C@H]3OC[C@H](NC(=O)c4ccc(C(C)(C)C)cc4)CO3)c2c1,Not Active
3,COc1ccc2nccc(CC[C@H]3OC[C@H](NC(=O)c4ccc(Cl)cc4)CO3)c2c1,Not Active
4,COc1ccc2nccc(CC[C@H]3OC[C@H](NC(=O)c4ccc(OC(F)(F)F)cc4)CO3)c2c1,Not Active

# System: not listed separately
# Assay: Growth inhibition of human K/VP.5 cells incubated for 48 hrs by sulforhodamine B assay
# Type: functional
# Settings: not given
row,Structure (SMILES),INH
1,COc1ccc2nccc(CC[C@H]3OC[C@H](NC(=O)c4ccc(C)cc4)CO3)c2c1,17 µM
2,COc1ccc2nccc(CC[C@H]3OC[C@H](NC(=O)c4ccc(C(C)(C)C)cc4)CO3)c2c1,8.8 µM
3,COc1ccc2nccc(CC[C@H]3OC[C@H](NC(=O)c4ccc(Cl)cc4)CO3)c2c1,11 µM
4,COc1ccc2nccc(CC[C@H]3OC[C@H](NC(=O)c4ccc5c(n4)NC(=O)CO5)CO3)c2c1,>200 µM
5,COc1ccc2nccc(CC[C@H]3OC[C@H](NC(=O)c4ccc(OC(F)(F)F)cc4)CO3)c2c1,9 µM
6,COc1ccc2nccc(CC[C@H]3OC[C@H](NC(=O)c4cccc(Cl)c4)CO3)c2c1,50 µM
7,COc1ccc2nccc(CC[C@H]3OC[C@H](NC(=O)c4ccc5c(c4)NC(=O)CO5)CO3)c2c1,>200 µM
8,COc1ccc2nccc(CC[C@H]3OC[C@H](NC(=O)c4ccc5c(n4)NC(=O)CS5)CO3)c2c1,>200 µM

# Target: T1, DNA gyrase (Staphylococcus aureus)
# Assay: Inhibition of Staphylococcus aureus DNA gyrase assessed as double-strand break at 20 uM using relaxed pBR322 as substrate by ethidium bromide-based gel electrophoresis
# Type: protein-complex assay
# Settings: not given
# Outline: as §1
row,Structure (SMILES),inhibition
1,COc1ccc2nccc(CC[C@H]3OC[C@H](NC(=O)c4ccc(C)cc4)CO3)c2c1,inactive
2,COc1ccc2nccc(CC[C@H]3OC[C@H](NC(=O)c4ccc(C(C)(C)C)cc4)CO3)c2c1,inactive
3,COc1ccc2nccc(CC[C@H]3OC[C@H](NC(=O)c4ccc(Cl)cc4)CO3)c2c1,inactive
4,COc1ccc2nccc(CC[C@H]3OC[C@H](NC(=O)c4ccc(OC(F)(F)F)cc4)CO3)c2c1,inactive
5,COc1ccc2nccc(CC[C@H]3OC[C@H](NC(=O)c4cccc(Cl)c4)CO3)c2c1,inactive

# Target: DNA gyrase (Staphylococcus aureus, UniProt P0A0K8+P20831)
# Assay: Inhibition of Staphylococcus aureus DNA gyrase using relaxed pBR322 as substrate by gel electrophoresis
# Type: protein-complex assay
# Settings: not given
row,Structure (SMILES),IC50
1,COc1ccc2nccc(CC[C@H]3OC[C@H](NC(=O)c4ccc(C)cc4)CO3)c2c1,410 nM
2,COc1ccc2nccc(CC[C@H]3OC[C@H](NC(=O)c4ccc(C(C)(C)C)cc4)CO3)c2c1,1300 nM
3,COc1ccc2nccc(CC[C@H]3OC[C@H](NC(=O)c4ccc(Cl)cc4)CO3)c2c1,610 nM
4,COc1ccc2nccc(CC[C@H]3OC[C@H](NC(=O)c4ccc5c(n4)NC(=O)CO5)CO3)c2c1,40 nM
5,COc1ccc2nccc(CC[C@H]3OC[C@H](NC(=O)c4ccc(OC(F)(F)F)cc4)CO3)c2c1,1400 nM
6,COc1ccc2nccc(CC[C@H]3OC[C@H](NC(=O)c4cccc(Cl)c4)CO3)c2c1,320 nM
7,COc1ccc2nccc(CC[C@H]3OC[C@H](NC(=O)c4ccc5c(c4)NC(=O)CO5)CO3)c2c1,60 nM
8,COc1ccc2nccc(CC[C@H]3OC[C@H](NC(=O)c4ccc5c(n4)NC(=O)CS5)CO3)c2c1,170 nM

# Target: Topoisomerase IV (Staphylococcus aureus, UniProt P0C1S7+P0C1U9)
# Assay: (§2) Inhibition of Staphylococcus aureus topoisomerase-4 assessed as reduction in decatenation of kinetoplast DNA agarose gel electrophoresis method
# Type: protein-complex assay
# Settings: not given
row,Structure (SMILES),IC50
1,COc1ccc2nccc(CC[C@H]3OC[C@H](NC(=O)c4ccc(C(C)(C)C)cc4)CO3)c2c1,> 200000 nM
2,COc1ccc2nccc(CC[C@H]3OC[C@H](NC(=O)c4ccc5c(n4)NC(=O)CO5)CO3)c2c1,190 nM
3,COc1ccc2nccc(CC[C@H]3OC[C@H](NC(=O)c4ccc5c(c4)NC(=O)CO5)CO3)c2c1,890 nM
4,COc1ccc2nccc(CC[C@H]3OC[C@H](NC(=O)c4ccc5c(n4)NC(=O)CS5)CO3)c2c1,300 nM

# Target: Topoisomerase IV (Staphylococcus aureus, UniProt P0C1U9+P0C1S7)
# Assay: as §2
# Type: protein-complex assay
# Settings: not given
row,Structure (SMILES),IC50
1,COc1ccc2nccc(CC[C@H]3OC[C@H](NC(=O)c4ccc(C)cc4)CO3)c2c1,Not Active
2,COc1ccc2nccc(CC[C@H]3OC[C@H](NC(=O)c4ccc(Cl)cc4)CO3)c2c1,Not Active
3,COc1ccc2nccc(CC[C@H]3OC[C@H](NC(=O)c4ccc(OC(F)(F)F)cc4)CO3)c2c1,Not Active
4,COc1ccc2nccc(CC[C@H]3OC[C@H](NC(=O)c4cccc(Cl)c4)CO3)c2c1,Not Active

# System: Staphylococcus aureus
# Assay: Antibacterial activity against Staphylococcus aureus 3527 by CLSI based agar dilution method
# Type: functional
# Settings: not given
row,Structure (SMILES),MIC
1,COc1ccc2nccc(CC[C@H]3OC[C@H](NC(=O)c4ccc(C)cc4)CO3)c2c1,2 µg/mL
2,COc1ccc2nccc(CC[C@H]3OC[C@H](NC(=O)c4ccc(C(C)(C)C)cc4)CO3)c2c1,1 µg/mL
3,COc1ccc2nccc(CC[C@H]3OC[C@H](NC(=O)c4ccc(Cl)cc4)CO3)c2c1,2 µg/mL
4,COc1ccc2nccc(CC[C@H]3OC[C@H](NC(=O)c4ccc5c(n4)NC(=O)CO5)CO3)c2c1,0.125 µg/mL
5,COc1ccc2nccc(CC[C@H]3OC[C@H](NC(=O)c4ccc(OC(F)(F)F)cc4)CO3)c2c1,2 µg/mL
6,COc1ccc2nccc(CC[C@H]3OC[C@H](NC(=O)c4cccc(Cl)c4)CO3)c2c1,1 µg/mL
7,COc1ccc2nccc(CC[C@H]3OC[C@H](NC(=O)c4ccc5c(c4)NC(=O)CO5)CO3)c2c1,0.5 µg/mL
8,COc1ccc2nccc(CC[C@H]3OC[C@H](NC(=O)c4ccc5c(n4)NC(=O)CS5)CO3)c2c1,0.03 µg/mL

# System: Staphylococcus aureus
# Assay: Antibacterial activity against Staphylococcus aureus ATCC 29213 by CLSI based agar dilution method
# Type: functional
# Settings: not given
row,Structure (SMILES),MIC
1,COc1ccc2nccc(CC[C@H]3OC[C@H](NC(=O)c4ccc(C)cc4)CO3)c2c1,1 µg/mL
2,COc1ccc2nccc(CC[C@H]3OC[C@H](NC(=O)c4ccc(C(C)(C)C)cc4)CO3)c2c1,0.25 µg/mL
3,COc1ccc2nccc(CC[C@H]3OC[C@H](NC(=O)c4ccc(Cl)cc4)CO3)c2c1,1 µg/mL
4,COc1ccc2nccc(CC[C@H]3OC[C@H](NC(=O)c4ccc5c(n4)NC(=O)CO5)CO3)c2c1,0.125 µg/mL
5,COc1ccc2nccc(CC[C@H]3OC[C@H](NC(=O)c4ccc(OC(F)(F)F)cc4)CO3)c2c1,0.5 µg/mL
6,COc1ccc2nccc(CC[C@H]3OC[C@H](NC(=O)c4cccc(Cl)c4)CO3)c2c1,2 µg/mL
7,COc1ccc2nccc(CC[C@H]3OC[C@H](NC(=O)c4ccc5c(c4)NC(=O)CO5)CO3)c2c1,0.25 µg/mL
8,COc1ccc2nccc(CC[C@H]3OC[C@H](NC(=O)c4ccc5c(n4)NC(=O)CS5)CO3)c2c1,0.06 µg/mL

# Target: Voltage-gated inwardly rectifying potassium channel KCNH2 (Homo sapiens, UniProt Q12809)
# Assay: Inhibition of human ERG
# Settings: human
row,Structure (SMILES),INH
1,COc1ccc2nccc(CC[C@H]3OC[C@H](NC(=O)c4ccc(C)cc4)CO3)c2c1,> 30 µM
2,COc1ccc2nccc(CC[C@H]3OC[C@H](NC(=O)c4ccc(C(C)(C)C)cc4)CO3)c2c1,5.2 µM
3,COc1ccc2nccc(CC[C@H]3OC[C@H](NC(=O)c4ccc(Cl)cc4)CO3)c2c1,11 µM
4,COc1ccc2nccc(CC[C@H]3OC[C@H](NC(=O)c4ccc5c(n4)NC(=O)CO5)CO3)c2c1,> 12 µM
5,COc1ccc2nccc(CC[C@H]3OC[C@H](NC(=O)c4ccc(OC(F)(F)F)cc4)CO3)c2c1,> 10 µM
6,COc1ccc2nccc(CC[C@H]3OC[C@H](NC(=O)c4cccc(Cl)c4)CO3)c2c1,> 3 µM
7,COc1ccc2nccc(CC[C@H]3OC[C@H](NC(=O)c4ccc5c(n4)NC(=O)CS5)CO3)c2c1,> 3 µM

# System: Staphylococcus aureus
# Assay: Antibacterial activity against Staphylococcus aureus D83N by CLSI based agar dilution method
# Type: functional
# Settings: not given
row,Structure (SMILES),MIC
1,COc1ccc2nccc(CC[C@H]3OC[C@H](NC(=O)c4ccc(C)cc4)CO3)c2c1,> 32 µg/mL
2,COc1ccc2nccc(CC[C@H]3OC[C@H](NC(=O)c4ccc(C(C)(C)C)cc4)CO3)c2c1,2 µg/mL
3,COc1ccc2nccc(CC[C@H]3OC[C@H](NC(=O)c4ccc(Cl)cc4)CO3)c2c1,> 32 µg/mL
4,COc1ccc2nccc(CC[C@H]3OC[C@H](NC(=O)c4ccc5c(n4)NC(=O)CO5)CO3)c2c1,> 64 µg/mL
5,COc1ccc2nccc(CC[C@H]3OC[C@H](NC(=O)c4ccc(OC(F)(F)F)cc4)CO3)c2c1,> 32 µg/mL
6,COc1ccc2nccc(CC[C@H]3OC[C@H](NC(=O)c4cccc(Cl)c4)CO3)c2c1,> 32 µg/mL
7,COc1ccc2nccc(CC[C@H]3OC[C@H](NC(=O)c4ccc5c(c4)NC(=O)CO5)CO3)c2c1,> 64 µg/mL
8,COc1ccc2nccc(CC[C@H]3OC[C@H](NC(=O)c4ccc5c(n4)NC(=O)CS5)CO3)c2c1,> 64 µg/mL
